A selection: hits, their analogues and other compounds. The true share with any hit is near 5.1%.
NF-kB neuron act: NF-kB expression increase, human neuronal cells. NF-kB reporter expression; stronger effect = higher value. 1.6% of 190,000 active. AID 1239. fold change at 12.5 µM; in the data active = fold change above about 3.3
APP 5'UTR act: APP 5'UTR luciferase reporter activation. 1% of 190,000 active. AID 1276. activation, % at 2 µM. SH-SY5Y APP 5'UTR luciferase reporter, luminescence; zero percent = DMSO vehicle wells;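 active = activation above a set limit, based on mean plus 3 SD of controls, cut at about 140% in these data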
STAT1 activator: activators of IFN-gamma induced STAT1 signaling; NIH 3T3 STAT1-luciferase reporter, luminescence; 100% = IFN-gamma alone, no compound; 2.6% of 200,000 active; activation (% of control), % at 5.5 µM; AID 932;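 active = activation above the screen-wide mean activation plus 3 SD, cut at about 130% in these data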;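 also: raw ratio to IFN-gamma control signal so 100% means no change and 0% no light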
STAT3 inh-1: STAT3 signaling inhibition | U3A cells, IL-6 STAT3-luciferase reporter, luminescence; host cell line lacks STAT1 | 0.89% of 190,000 active | AID 862 | inhibition, % at 5.5 µM;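 active = inhibition above the mean inhibition across all screened compounds plus 3 SD, cut at about 44% in these data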;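 also: 0% = DMSO only wells and 100% = 100 µM nifuroxazide control wells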
STAT1 inh: reduces IFN-gamma driven STAT1 reporter signal; AID 920; 0.35% of 200,000 active; inhibition, % at 5.5 µM; NIH 3T3 STAT1-luciferase reporter, luminescence;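 active = inhibition above a set limit, the mean inhibition across all tested compounds plus 3 SD, cut at about 34% in these data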;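 also: 0% = IFN-gamma with DMSO and 100% = IFN-gamma with 300 µM nifuroxazide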
STAT3 activator: activators of IL-6 induced STAT3 signaling. U3A cells, IL-6 STAT3-luciferase reporter, luminescence; 100% = signal with IL-6 EC80 alone. activation (% of control), % at 5.6 µM. 0.91% of 190,000 active. AID 871;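 active = activation above the screen-wide mean of compound activation plus 3 SD, cut at about 130% in these data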;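 also: 0% = background luminescence of wells with medium and substrate only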
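Test system: STAT3-luciferase reporter U3A cells; Detection: reporter luminescence signal; Times: 1 h compound pre-exposure, 6 h IL-6 stimulation, 37 °C; Benchmarks: IL-6-only high control; Also added: IL-6 stimulus at 33 ng/mL final.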
STAT3 inh-2: confirmation of STAT3 signaling inhibitors. inhibition, % at 5.7 µM. U3A cells, IL-6 STAT3 luciferase reporter, luminescence; cell line lacks STAT1. 45% of 1,200 active. shares compounds with STAT3 inh-1;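 active = inhibition above the hit cutoff computed for the primary STAT3 screen, cut at about 44% in these data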;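 also: 0% = IL-6 plus DMSO and 100% = IL-6 plus nifuroxazide control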
NFkB inh 2: counter-screen for STAT3 inhibitors: NF-kappaB inhibition; shares compounds with STAT3 inh-1; inhibition, % at 5.7 µM; 36% of 1,200 active; AID 1308; HEK293T NF-kB luciferase reporter, TNF-alpha induced;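 active = inhibition above the mean of solvent-only control wells plus 3 SD, cutoff set per campaign, cut at about 13% in these data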;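 also: 0% = TNF-alpha with DMSO and 100% = TNF-alpha with MG high control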
STAT1 inh 2: inhibits STAT1, counter-screen to STAT3 inhibitors. shares compounds with STAT3 inh-1. NIH 3T3 STAT1-luciferase reporter, IFN-gamma induced, luminescence. inhibition, % at 5.7 µM. 27% of 1,200 active. AID 1317;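 active = inhibition above the mean plus 3 SD of solvent-only control wells, limit set per screening run, cut at about 16% in these data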;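 also: 0% = DMSO with IFN-gamma and 100% = nifuroxazide control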
STAT1 act conf: confirmation of STAT1 signaling activators | AID 1262 | 97% of 1,200 active | NIH 3T3 STAT1-luciferase reporter, IFN-gamma potentiation, luminescence; 100% = IFN-gamma EC80 alone, no compound | activation (% of control), % at 5.7 µM | shares compounds with STAT1 activator;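 active = activation above a set limit carried over from the earlier primary STAT1 screen, cut at about 140% in these data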;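 also: simple ratio to median IFN-gamma plus DMSO wells so 0% means no light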
NFkB act STAT1ct: counter-screen for STAT1 activators: NF-kappaB activation; shares compounds with STAT1 activator; HEK293T NF-kB luciferase reporter, TNF-alpha stimulated, luminescence; 100% = TNF-alpha with vehicle only; activation (% of control), % at 5.7 µM; 43% of 1,200 active;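 active = activation above the mean of solvent-only control wells plus 3 SD, set per campaign, cut at about 130% in these data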;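 also: TNF-alpha given at a submaximal dose yielding about 80% of full reporter signal; values are well signal over median control so 100% means no change and 0% no light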
STAT3 act 2: counter-screen for STAT1 activators: human STAT3 activation; shares compounds with STAT1 activator; U3A cells STAT3-luciferase reporter, IL-6, luminescence; cells lack STAT1; 100 = IL-6 alone, no compound effect; activation (% of control), % at 5.7 µM; 46% of 1,200 active;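 active = activation above the solvent-only control well mean plus 3 SD, set per plate batch, cut at about 110% in these data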;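 also: 0% = no luminescence and 100% = median IL-6 plus DMSO wells; higher means more STAT3 reporter activation so hits are non-selective activators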
Starred values were filed as active, the others as inactive.

For O=C(Nc1ccccc1)c1cc2ccccc2o1 the results were NF-kB neuron act 8.8*, APP 5'UTR act 230*, STAT1 activator 153*, STAT3 inh-1 44*, STAT1 inh -49, STAT3 activator 65, STAT3 inh-2 10, NFkB inh 2 -43, STAT1 inh 2 -120, STAT1 act conf 227*, NFkB act STAT1ct 134* and STAT3 act 2 99.
Screening Cc1ccc(N(C(=O)Cc2cccs2)C(C(=O)NC2CCCCC2)c2ccccn2)cc1C (centres undefined) returned NF-kB neuron act 0.67, APP 5'UTR act -5, STAT1 activator 105, STAT3 inh-1 -11, STAT1 inh -5 and STAT3 activator 113.
Screening Cc1nc2sc(-c3ccccc3)cc2c(=O)[nH]1 returned NF-kB neuron act 3.5*, APP 5'UTR act 157*, STAT1 activator 77, STAT3 inh-1 69*, STAT1 inh 25, STAT3 activator 45, STAT3 inh-2 35, NFkB inh 2 -1 and STAT1 inh 2 -42.
Screening CC(C)CCN1C(=O)c2ccc(C(=O)OCn3nnc4ccccc4c3=O)cc2C1=O returned NF-kB neuron act 0.96, APP 5'UTR act -18, STAT1 activator 96, STAT3 inh-1 5, STAT1 inh 5 and STAT3 activator 100.
COc1cc2nc(CN(C)Cc3ccc(C(C)(C)C)cc3)[nH]c(=O)c2cc1OC was read as NF-kB neuron act 1.1, APP 5'UTR act 5, STAT1 activator 104, STAT3 inh-1 1, STAT1 inh -6 and STAT3 activator 104.
Screening CCOc1ccc(NC(=O)N2CCC(c3ccc(C)cc3)C2)cc1 (centres undefined) returned NF-kB neuron act 1.3, APP 5'UTR act 8, STAT1 activator 104, STAT3 inh-1 12, STAT1 inh -5 and STAT3 activator 93.
For CSc1ccc(Cl)c(C(=O)NC2CCCC2)c1 the results were NF-kB neuron act 1.1, APP 5'UTR act 6, STAT1 activator 102, STAT3 inh-1 1, STAT1 inh -2 and STAT3 activator 102.
Cc1ccc(C(=O)/C=C/Nc2ccccc2C(N)=O)cc1 was read as NF-kB neuron act 6.7*, APP 5'UTR act 174*, STAT1 activator 110, STAT3 inh-1 76*, STAT1 inh -11, STAT3 activator 36, STAT3 inh-2 38, NFkB inh 2 8 and STAT1 inh 2 -63.
COc1ccc(Cl)cc1NC(=S)Nc1cccnc1 was read as NF-kB neuron act 0.99, APP 5'UTR act 5, STAT1 activator 100, STAT3 inh-1 7, STAT1 inh -1 and STAT3 activator 98.
For COc1ccc(-c2cc(C)nc3c(-c4ccccc4)cnn23)cc1 the results were APP 5'UTR act 168*, STAT1 activator 167*, STAT3 inh-1 51*, STAT1 inh -72, STAT3 activator 59, STAT3 inh-2 -18, NFkB inh 2 -38, STAT1 inh 2 -183, STAT1 act conf 266*, NFkB act STAT1ct 125 and STAT3 act 2 110.
For O=S(=O)(NCc1ccncc1)c1ccc(Br)s1 the results were NF-kB neuron act 1.4, APP 5'UTR act -28, STAT1 activator 72, STAT3 inh-1 83*, STAT1 inh 31, STAT3 activator 34, STAT3 inh-2 80*, NFkB inh 2 27* and STAT1 inh 2 27*.
Screening CC(C)(C)C1C/C(=C/c2ccccn2)C(=O)/C(=C/c2ccccn2)C1 (centres undefined) returned NF-kB neuron act 0.18, APP 5'UTR act -95, STAT1 activator 221*, STAT3 inh-1 48*, STAT1 inh -132, STAT3 activator 62, STAT3 inh-2 22, NFkB inh 2 52*, STAT1 inh 2 -113, STAT1 act conf 199*, NFkB act STAT1ct 32 and STAT3 act 2 72.
Screening CCCSc1nnc(CSc2nc(C)cc(C)n2)n1C returned APP 5'UTR act 7, STAT1 activator 99, STAT3 inh-1 8, STAT1 inh -1 and STAT3 activator 98.
`Cc1ccc(-c2cc3nc4c(c(=O)n3[nH]2)CCCC4)cc1` gave APP 5'UTR act 89, STAT1 activator 174*, STAT3 inh-1 44*, STAT1 inh -81, STAT3 activator 65, STAT3 inh-2 4, NFkB inh 2 -31, STAT1 inh 2 -148, STAT1 act conf 232*, NFkB act STAT1ct 114 and STAT3 act 2 96.
`O=C(Nc1nc2c(s1)CCCC2)c1ccc(Br)o1` gave NF-kB neuron act 6.2*, APP 5'UTR act 163*, STAT1 activator 165*, STAT3 inh-1 46*, STAT1 inh -72, STAT3 activator 62, STAT3 inh-2 12, NFkB inh 2 -30, STAT1 inh 2 -122, STAT1 act conf 217*, NFkB act STAT1ct 122 and STAT3 act 2 99.
`COc1cccc(Cn2c(C3CC3)nc3ccc(NC(=O)c4ccco4)cc3c2=O)c1` gave NF-kB neuron act 0.79, APP 5'UTR act 31, STAT1 activator 111, STAT3 inh-1 22, STAT1 inh -12 and STAT3 activator 83.
`Cc1nn2c(c1-c1ccc(Cl)cc1)N=C(c1ccco1)CC2c1ccccc1` (centres undefined) gave NF-kB neuron act 1.2, APP 5'UTR act 2, STAT1 activator 104, STAT3 inh-1 14, STAT1 inh -4 and STAT3 activator 91.
